Data taken from article PMC7564327 (Acta Pharmaceutica Sinica. B, 2020).

How the values were obtained:
[1] = biological target: T1, hOATP1B1 (Homo sapiens, UniProt Q9Y6L6); assay: Cellular uptake and kinetics in HEK293-hOATP1B1 vs Mock cells; format: in vitro ADME; conditions: 100 μmol/L
T1 sequence (Q9Y6L6 1-691): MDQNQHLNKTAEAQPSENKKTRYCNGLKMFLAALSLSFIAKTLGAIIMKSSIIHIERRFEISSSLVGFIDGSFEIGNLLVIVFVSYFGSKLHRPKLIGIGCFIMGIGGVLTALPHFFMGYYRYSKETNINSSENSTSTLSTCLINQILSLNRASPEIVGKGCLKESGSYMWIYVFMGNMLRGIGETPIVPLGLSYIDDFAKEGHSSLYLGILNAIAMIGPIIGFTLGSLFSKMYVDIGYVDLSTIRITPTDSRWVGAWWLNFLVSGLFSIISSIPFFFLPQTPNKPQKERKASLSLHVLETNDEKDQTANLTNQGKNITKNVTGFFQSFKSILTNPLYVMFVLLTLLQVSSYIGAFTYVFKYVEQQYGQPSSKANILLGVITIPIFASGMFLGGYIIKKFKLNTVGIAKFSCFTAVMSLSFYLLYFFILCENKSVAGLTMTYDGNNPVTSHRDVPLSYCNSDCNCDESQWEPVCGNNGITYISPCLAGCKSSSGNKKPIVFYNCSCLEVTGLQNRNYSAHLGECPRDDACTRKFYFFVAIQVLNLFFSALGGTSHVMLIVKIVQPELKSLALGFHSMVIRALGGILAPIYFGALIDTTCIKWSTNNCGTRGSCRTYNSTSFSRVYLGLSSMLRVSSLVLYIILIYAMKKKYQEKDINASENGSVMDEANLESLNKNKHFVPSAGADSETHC

[2] = biological target: T2, hOATP2B1 (Homo sapiens, UniProt O94956); assay: Cellular uptake in HEK293-hOATP2B1 vs Mock cells; format: in vitro ADME; conditions: 100 μmol/L, substrate if >2-fold of wild type
T2 sequence (O94956 1-709): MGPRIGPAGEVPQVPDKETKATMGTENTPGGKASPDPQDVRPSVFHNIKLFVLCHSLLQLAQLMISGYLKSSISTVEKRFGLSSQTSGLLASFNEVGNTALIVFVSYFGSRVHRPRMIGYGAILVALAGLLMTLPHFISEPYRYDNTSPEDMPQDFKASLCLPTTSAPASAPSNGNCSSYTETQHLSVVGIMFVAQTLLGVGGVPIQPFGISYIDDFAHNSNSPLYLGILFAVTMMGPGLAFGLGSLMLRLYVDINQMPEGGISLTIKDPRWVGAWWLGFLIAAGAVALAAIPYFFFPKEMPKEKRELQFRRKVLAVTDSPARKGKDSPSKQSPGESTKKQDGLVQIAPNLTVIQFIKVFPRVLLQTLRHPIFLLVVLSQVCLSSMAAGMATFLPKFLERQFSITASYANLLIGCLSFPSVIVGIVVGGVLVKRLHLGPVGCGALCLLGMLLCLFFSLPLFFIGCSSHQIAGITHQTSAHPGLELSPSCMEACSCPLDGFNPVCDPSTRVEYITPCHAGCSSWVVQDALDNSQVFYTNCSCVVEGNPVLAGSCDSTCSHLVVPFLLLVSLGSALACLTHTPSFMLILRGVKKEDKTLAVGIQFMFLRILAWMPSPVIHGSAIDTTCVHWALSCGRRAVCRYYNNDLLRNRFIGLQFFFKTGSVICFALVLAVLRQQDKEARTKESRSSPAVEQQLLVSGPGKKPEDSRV

[3] = biological target: T3, hOAT3 (Homo sapiens, UniProt Q8TCC7); assay: Inhibition of 3H-ES uptake in S2-hOAT3 cells; format: in vitro ADME; conditions: for inhibition of the activity of hOAT3: 100 μmol/L IPT, ISP, 100 μg/mL AD extract, substrate 3H-ES
T3 sequence (Q8TCC7 1-542): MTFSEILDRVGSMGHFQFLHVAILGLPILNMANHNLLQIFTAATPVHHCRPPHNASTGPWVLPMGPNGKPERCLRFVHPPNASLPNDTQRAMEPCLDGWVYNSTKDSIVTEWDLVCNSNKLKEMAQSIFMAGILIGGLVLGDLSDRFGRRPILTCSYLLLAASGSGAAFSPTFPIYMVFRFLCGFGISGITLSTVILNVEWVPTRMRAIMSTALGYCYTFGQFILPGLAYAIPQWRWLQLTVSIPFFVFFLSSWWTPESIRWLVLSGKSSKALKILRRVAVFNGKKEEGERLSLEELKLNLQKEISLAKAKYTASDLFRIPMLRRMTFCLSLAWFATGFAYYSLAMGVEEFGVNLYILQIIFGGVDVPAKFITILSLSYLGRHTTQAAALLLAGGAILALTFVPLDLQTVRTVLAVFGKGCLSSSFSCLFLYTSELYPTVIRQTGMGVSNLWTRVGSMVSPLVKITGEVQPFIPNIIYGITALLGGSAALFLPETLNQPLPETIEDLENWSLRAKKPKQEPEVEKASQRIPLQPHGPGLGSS
Summary of the method: (§1)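 Test compounds were made as DMSO stocks (20 mmol/L, or 10 mg/mL for extract) and diluted in PBS to a final DMSO below 0.5%. Cells were exposed at 37 °C to probe plus or minus test compound. The probe was 5 μmol/L ¹⁴C-PAH for 5 min (hOAT1) or 50 nmol/L ³H-estrone sulfate for 2 min (hOAT3, hOATP2B1). Screens used 100 μmol/L (extract 100 mg/L); IC50 came from varied concentrations. Cells were then given three cold DPBS washes, lysed in 0.1 mol/L NaOH and read by scintillation counting. Data are mean ± SD, n = 3.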

[4] = biological target: T2, hOATP2B1; assay: Inhibition of 3H-ES uptake in HEK293-hOATP2B1 cells; format: in vitro ADME; conditions: 100 μmol/L IPT, ISP; substrate 3H-ES
Summary of the method: as §1

[5] = system: mice liver slices; assay: In vitro uptake of TDE in mice liver slices; format: in vitro ADME, Kunming mice; conditions: mice liver slices, TDE 10 μmol/L
Summary of the method: (§2)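 Kunming mice (20–25 g, fasted 12 h) were anaesthetised with urethane, and kidney or liver was decapsulated into ice-cold oxygenated buffer at pH 7.5. Slices of about 30 mg were preincubated 5 min under carbogen at 4 or 37 °C. They were then incubated with 10 μmol/L test compound for 5, 10 or 30 min, with or without reference OAT1/OAT3 or OATP inhibitors or co-ingredients. Slices were then washed, blotted, weighed and homogenised, then extracted with methanol and an internal standard for HPLC–MS.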

[6] = system: mice kidney slices; assay: In vitro uptake of TDE in mice kidney slices; format: in vitro ADME, Kunming mice; conditions: TDE 10 μmol/L
Summary of the method: as §2

[7] = system: mOatp1a1; assay: qRT-PCR of mOatp1a1 mRNA in liver of treated mice; format: in vivo; conditions: mice given 20 mg/kg TDE with 20 mg/kg IPT, ISP or 200 mg/kg AD extract, 4 h
[8] = system: mOatp1a4; assay: qRT-PCR of mOatp1a4 mRNA in liver of treated mice; format: in vivo; conditions: mice given 20 mg/kg TDE with 20 mg/kg IPT, ISP or 200 mg/kg AD extract, 4 h
[9] = Tissue distribution of TDE in mice; conditions: oral 20 mg/kg TDE with 20 mg/kg IPT, 20 mg/kg ISP or 200 mg/kg AD extract, 1, 2 and 4 h; for accumulation of TDE in kidney vs TDE alone / accumulation of TDE in liver vs TDE alone: P < 0.05

Row | SMILES | accumulation in hOATP1B1-overexpressed cell lines compared to wild type [1] | accumulation in HEK293-hOATP2B1 vs HEK293 wild type [2] | IC50 [3] [µM] | inhibition of the activity of hOAT3 [3] | inhibition to hOATP2B1 [4] | effect on the uptake of TDE in liver slices [5] | effect on the uptake of TDE in kidney slices [6] | mRNA level of mOatp1a1 decreased to, compared to TDE alone [7] [%] | mRNA level of mOatp1a4 decreased to, compared to TDE alone [8] [%] | concentration of TDE in blood vs TDE alone [9] | concentration of TDE in brain vs TDE alone [9] | accumulation of TDE in kidney vs TDE alone [9] | accumulation of TDE in liver vs TDE alone [9]
1 | CC(C)=CCOc1c2occc2cc2ccc(=O)oc12 [IPT, imperatorin] | could largely accumulate | less than 2 fold | 2.74 | significantly inhibited | weak or no inhibition | significant inhibition | significant inhibition | 22 | 36 | significantly enhanced | significantly enhanced | significantly decreased | significantly decreased
2 | CC(C)=CCOc1c2ccoc2cc2oc(=O)ccc12 [ISP, isoimperatorin] | could largely accumulate | less than 2 fold | 11.7 | significantly inhibited | weak or no inhibition | significant inhibition | significant inhibition | 37 | 61 | significantly enhanced | significantly enhanced | significantly decreased | significantly decreased
